Results collected from several papers.
Target: Calcium/calmodulin-dependent protein kinase type 1G (CAMK1G, Homo sapiens, UniProt Q96NX5)

The remaining binding of `CCN1CCN(Cc2ccc(C(=O)Nc3ccc(C)c(Oc4ccc5c(c4)CC(=O)N5)c3)cc2C(F)(F)F)CC1` is reported as 94% (binding; competition with immobilised ligand; 1 µM).
`O=C(NCC1CCOCC1)c1n[nH]cc1NC(=O)c1c(F)cccc1F` gave a remaining binding of 96% (binding; competition with immobilised ligand; 1 µM).
`COc1cc(-c2cn(C3CCc4ccccc4N(CC(F)(F)F)C3=O)nn2)ccc1-n1ccc(C)n1` (stereo not shown) has a remaining binding of 100% (cell-free assay; competition with immobilised ligand; 1 µM).
`O=C(c1ccc(Nc2ncc(Cl)c(-c3cc4ccccc4s3)n2)cc1)N1CCC(N2CCCC2)CC1` has a remaining binding of 82% (binding; competition with immobilised ligand; 1 µM).
The remaining binding of `F[C@@H]1CCN(c2nccc(-c3cnn4ncccc34)n2)C1` is reported as 100% (binding; 1 µM).
The remaining binding of `CNC(=O)[C@@H]1CC[C@@H](n2c(-c3ccc4cnccc4c3)nc3ccc(C(=O)NCc4cccc(C(N)=O)c4)cc32)C1` is reported as 98% (binding; competition with immobilised ligand; 1 µM).
The remaining binding of `COCCOc1nc(-c2ccc(Cl)nc2)nc2c1CN(C(=O)c1ncn3ccccc13)CC2` is reported as 100% (cell-free assay; competition with immobilised ligand; 0.1 µM).
For `c1cnn2ncc(-c3ccnc(N4CCC45COC5)n3)c2c1`, the remaining binding was 100% (binding; 1 µM).
With `CC(=O)N1CCC(c2ccc(C(=O)NC(=N)N)cc2C(F)(F)F)CC1` the remaining binding was 100% (cell-free assay; competition with immobilised ligand; 1 µM).
`O=C(NCCCN1CCOCC1)c1ccc(Nc2ncc(Cl)c(-c3ccc(Cl)s3)n2)cc1` has a remaining binding of 74% (binding; competition with immobilised ligand; 1 µM).
`CN(C)c1nccc(-c2cnn3ncccc23)n1` gave a remaining binding of 92% (binding; competition with immobilised ligand; 1 µM).
For `C=CC(=O)N1CCC(C(=O)NCC(=O)N2CCN(c3nc(-c4cnc(N)nc4C(F)F)nc(N4CCOCC4)n3)CC2)CC1`, the remaining binding was 100% (binding; competition with immobilised ligand; 1 µM).
`N[C@@H]1CCN(c2nccc(-c3cnn4ncccc34)n2)C1` has a remaining binding of 100% (binding; 1 µM).
The remaining binding of `Nc1ncc2c(n1)-c1c([nH]c3ccc(C#CC4CC4)cc13)CCCC2` is reported as 87% (binding; competition with immobilised ligand; 1 µM).
The remaining binding of `CCC(=N\O)/C(C)=C/c1ccc(F)cc1` is reported as 97% (cell-free assay; competition with immobilised ligand; 1 µM).
`CN(C)c1nccc(-c2cnc3ncccn23)n1` has a remaining binding of 100% (binding; 1 µM).
`Cn1nc(C(=O)NCc2ccc(C(=O)O)cc2)cc1-c1ccc2[nH]ccc2c1` has a remaining binding of 89% (cell-free assay; competition with immobilised ligand; 0.1 µM).
For `C[C@H]1CCN(c2nccc(-c3cnn4ncccc34)n2)C1`, the remaining binding was 97% (binding; 1 µM).
`O=C(N1CCS(=O)(=O)CC1)N1C[C@H](c2ccc(OC(F)(F)F)cc2)C[C@H](c2nc(C3CC3)no2)C1` has a remaining binding of 100% (cell-free assay; competition with immobilised ligand; 1 µM).
`O=C(c1ccc(Nc2nccc(-c3cc4ccccc4s3)n2)cc1)N1CCC(N2CCCC2)CC1` has a remaining binding of 72% (binding; competition with immobilised ligand; 1 µM).
For `COc1ccnn2ncc(-c3ccnc(N(C)C)n3)c12`, the remaining binding was 100% (binding; 1 µM).
`COc1ccc2cc(OCC3(C(=O)O)CN(C(=O)c4ccc(F)cc4)C3)ccc2c1` gave a remaining binding of 100% (cell-free assay; competition with immobilised ligand; 1 µM).
